The results in this text go back to ChEMBL document CHEMBL1153817, “New resorcinol-anandamide "hybrids" as potent cannabinoid receptor ligands endowed with antinociceptive activity in vivo” (J Med Chem, 2009).

As a reminder, the IC50 is the concentration that gives 50% inhibition.

T4 sequence (P21554 whole entry): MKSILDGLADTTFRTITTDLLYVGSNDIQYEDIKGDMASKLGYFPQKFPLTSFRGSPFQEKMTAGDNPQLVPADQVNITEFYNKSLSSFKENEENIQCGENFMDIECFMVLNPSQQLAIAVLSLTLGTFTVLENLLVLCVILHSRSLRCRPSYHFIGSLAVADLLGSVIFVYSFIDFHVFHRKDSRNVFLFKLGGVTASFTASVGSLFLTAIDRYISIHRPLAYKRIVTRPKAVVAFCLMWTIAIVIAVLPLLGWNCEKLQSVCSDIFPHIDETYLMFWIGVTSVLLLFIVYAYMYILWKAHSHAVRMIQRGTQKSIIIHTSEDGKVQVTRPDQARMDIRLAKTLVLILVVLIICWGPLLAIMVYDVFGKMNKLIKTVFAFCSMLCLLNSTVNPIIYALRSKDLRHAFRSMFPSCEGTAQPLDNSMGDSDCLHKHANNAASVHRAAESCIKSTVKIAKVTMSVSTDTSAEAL
T1 sequence (P20272 whole entry): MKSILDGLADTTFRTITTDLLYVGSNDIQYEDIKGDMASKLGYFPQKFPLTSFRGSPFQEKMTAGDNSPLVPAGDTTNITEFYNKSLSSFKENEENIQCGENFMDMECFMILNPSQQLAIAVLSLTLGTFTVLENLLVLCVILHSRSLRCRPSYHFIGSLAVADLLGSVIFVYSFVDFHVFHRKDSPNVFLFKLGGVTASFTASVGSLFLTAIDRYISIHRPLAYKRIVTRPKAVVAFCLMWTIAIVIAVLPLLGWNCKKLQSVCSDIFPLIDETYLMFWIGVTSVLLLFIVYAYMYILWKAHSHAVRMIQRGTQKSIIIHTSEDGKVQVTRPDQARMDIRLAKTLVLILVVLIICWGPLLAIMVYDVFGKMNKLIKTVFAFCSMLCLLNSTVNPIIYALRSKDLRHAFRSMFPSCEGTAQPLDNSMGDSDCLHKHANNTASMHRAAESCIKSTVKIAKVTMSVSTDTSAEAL

One assay concerns the target T1, Cannabinoid receptor 1 (Rattus norvegicus, UniProt P20272). Kind of assay: Binding affinity to CB1 receptor in rat brain membrane. It counts as cell membranes.
Conditions: not given; call rule not given here
Compound `O=C(CCCCCCCCCCOc1cc(O)cc(O)c1)NCC1CC1` returned an IC50 of over 10 µM.

`O=C(CCCCCCCCCCOc1cc(O)cc(O)c1)NCCO` displayed an IC50 of over 10 µM.

`O=C(CCCCCCCCCCOc1cc(O)cc(O)c1)NC1CC1` displayed an IC50 of over 10 µM.

The target of another assay is T2, Cannabinoid receptor 2 (Homo sapiens, UniProt P34972). Kind of assay: Binding affinity to human recombinant CB2 receptor expressed in african green monkey COS cells by radioligand binding assay. It counts as cell-based. The note with it: cos.
T2 sequence (P34972 whole entry): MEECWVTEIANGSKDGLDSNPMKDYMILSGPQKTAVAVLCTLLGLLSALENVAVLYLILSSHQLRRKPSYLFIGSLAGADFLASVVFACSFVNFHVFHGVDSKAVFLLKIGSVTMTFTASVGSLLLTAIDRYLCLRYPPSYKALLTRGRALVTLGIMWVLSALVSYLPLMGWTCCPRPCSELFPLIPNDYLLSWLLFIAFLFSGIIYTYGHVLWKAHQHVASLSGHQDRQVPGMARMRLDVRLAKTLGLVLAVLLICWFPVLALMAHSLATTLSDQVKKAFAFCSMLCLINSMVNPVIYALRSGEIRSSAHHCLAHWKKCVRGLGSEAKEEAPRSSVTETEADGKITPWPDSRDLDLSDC
With `O=C(CCCCCCCCCCOc1cc(O)cc(O)c1)NCC1CC1`, the Ki entry is recorded as “Not Active”.

In the case of `O=C(CCCCCCCCCCOc1cc(O)cc(O)c1)NCCO`, the Ki result was “Not Active”.

With `O=C(CCCCCCCCCCOc1cc(O)cc(O)c1)NC1CC1`, the Ki entry is on record as “Not Active”.

The assay is the same for the next values; noted with them: read-out: Ki.
As for `CCCCCCC(C)(C)c1cc(O)cc(OCCCCCCCC(=O)NCCO)c1`, the Ki was determined as 0.16 µM.

Take `CCCCCCC(C)(C)c1cc(O)cc(OCCCCCCCCCCC(=O)NCC2CC2)c1`: the Ki worked out at 0.035 µM.

For `CCCCCCCOc1cc(O)cc(OCCCCCCCCCCC(=O)NCCO)c1`, the Ki amounted to 2.42 µM.

Turning to `CCCCCCC(C)(C)c1cc(O)cc(OCCCCCCCCCCCC(=O)NCCO)c1`, the Ki came to 0.08 µM.

As to `CCCCCCC(C)(C)c1cc(O)cc(OCCCCCCCCCCC(=O)NCCc2ccc(O)c(O)c2)c1`, the Ki worked out at 5 µM.

With `CCCCCCC(C)(C)c1cc(O)cc(OCCCCCCCCCCC(=O)NC2CC2)c1`, the Ki came to 0.0079 µM.

For the compound `CC(C)CCOc1cc(O)cc(OCCCCCCCCCCC(=O)NCC2CC2)c1`, the Ki amounted to 0.2 µM.

As for `CCCCCCC(C)(C)c1cc(O)cc(OCCCCCCCCCCCC(=O)NC2CC2)c1`, the Ki came out at 0.02 µM.

Staying with this assay, now noted: read-out: pKi (converted).
As for `O=C(CCCCCCCCCCOc1cc(O)cc(O)c1)NCC1CC1`, the Ki is 10 µM.

Turning to `O=C(CCCCCCCCCCOc1cc(O)cc(O)c1)NCCO`, the Ki is 10 µM.

In the case of `O=C(CCCCCCCCCCOc1cc(O)cc(O)c1)NC1CC1`, the Ki was 10 µM.

The next assay has as its target T3, Cannabinoid receptor 2 (Rattus norvegicus, UniProt Q9QZN9).
T3 sequence (Q9QZN9 whole entry): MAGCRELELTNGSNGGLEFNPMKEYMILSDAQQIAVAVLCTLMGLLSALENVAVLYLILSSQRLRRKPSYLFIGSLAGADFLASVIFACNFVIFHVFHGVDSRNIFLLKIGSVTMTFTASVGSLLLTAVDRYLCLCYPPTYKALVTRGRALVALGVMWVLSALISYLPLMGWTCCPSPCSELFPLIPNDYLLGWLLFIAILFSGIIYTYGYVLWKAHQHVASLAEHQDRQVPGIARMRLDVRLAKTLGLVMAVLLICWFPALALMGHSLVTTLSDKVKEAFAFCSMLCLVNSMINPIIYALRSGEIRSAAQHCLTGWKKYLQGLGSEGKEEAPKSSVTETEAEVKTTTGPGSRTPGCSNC
Kind of assay: Binding affinity to CB2 receptor in rat brain membrane. It counts as cell membranes.
Conditions: not given
The compound `O=C(CCCCCCCCCCOc1cc(O)cc(O)c1)NCC1CC1` displayed an IC50 of over 10 µM.

`O=C(CCCCCCCCCCOc1cc(O)cc(O)c1)NCCO` had an IC50 of over 10 µM.

For `O=C(CCCCCCCCCCOc1cc(O)cc(O)c1)NC1CC1`, the IC50 is over 10 µM.

Another assay deals with T1, Cannabinoid receptor 1. Kind of assay: Binding affinity to CB1 receptor in rat spleen membrane. It counts as cell membranes.
Conditions: not given
`O=C(CCCCCCCCCCOc1cc(O)cc(O)c1)NCC1CC1` came in with an IC50 of over 10 µM.

For `O=C(CCCCCCCCCCOc1cc(O)cc(O)c1)NCCO`, the IC50 was over 10 µM.

`O=C(CCCCCCCCCCOc1cc(O)cc(O)c1)NC1CC1` yielded an IC50 of over 10 µM.

In the next assay the target is T2, Cannabinoid receptor 2. Kind of assay: Displacement of [3H]CP-55940 form human CB2 receptor expressed in HEK cells at 10 uM. It counts as cell-based. The note with it: HEK293. On the technique in general: Loss of bound radioactivity is the signal in a displacement assay; it reports binding, not function.
With `CCCCCCC(C)(C)c1cc(O)cc(OCCCCCCCC(=O)NCCO)c1`, the Activity was over 50%.

On to `CCCCCCC(C)(C)c1cc(O)cc(OCCCCCCCCCCC(=O)NCC2CC2)c1`, for which the Activity was over 50%.

`CCCCCCCOc1cc(O)cc(OCCCCCCCCCCC(=O)NCCO)c1` had an Activity of over 50%.

In turn, `CCCCCCC(C)(C)c1cc(O)cc(OCCCCCCCCCCCC(=O)NCCO)c1` showed an Activity of over 50%.

As for `CCCCCCC(C)(C)c1cc(O)cc(OCCCCCCCCCCC(=O)NCCc2ccc(O)c(O)c2)c1`, the Activity is over 50%.

`CCCCCCC(C)(C)c1cc(O)cc(OCCCCCCCCCCC(=O)NC2CC2)c1` gave an Activity of over 50%.

Turning to `CC(C)CCOc1cc(O)cc(OCCCCCCCCCCC(=O)NCC2CC2)c1`, the Activity is over 50%.

Turning to `CCCCCCC(C)(C)c1cc(O)cc(OCCCCCCCCCCCC(=O)NC2CC2)c1`, the Activity was over 50%.

In the case of `O=C(CCCCCCCCCCOc1cc(O)cc(O)c1)NCC1CC1`, the Activity was over 50%.

`O=C(CCCCCCCCCCOc1cc(O)cc(O)c1)NCCO` had an Activity of over 50%.

`O=C(CCCCCCCCCCOc1cc(O)cc(O)c1)NC1CC1` returned an Activity of over 50%.

The test system of another assay is COS. Kind of assay: Selectivity index, ratio of Ki for human CB2 receptor to Ki for human CB1 receptor expressed in african green monkey COS cells. It counts as cell-based.
Conditions: not given
The essentials: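 Ki at COS-expressed human CB1 and CB2 each from [3H]CP-55,940 displacement (0.14 nM for CB1), IC50 converted via Cheng-Prusoff, mean of 3 experiments; index taken as ratio of the two Ki values.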
Consider `CCCCCCC(C)(C)c1cc(O)cc(OCCCCCCCC(=O)NCCO)c1`, for which the Ratio Ki worked out at 0.4 µM.

`CCCCCCC(C)(C)c1cc(O)cc(OCCCCCCCCCCC(=O)NCC2CC2)c1`: the Ratio Ki was found to be 28.6 µM.

`CCCCCCCOc1cc(O)cc(OCCCCCCCCCCC(=O)NCCO)c1`: the Ratio Ki worked out at 1.3 µM.

`CCCCCCC(C)(C)c1cc(O)cc(OCCCCCCCCCCCC(=O)NCCO)c1`: the Ratio Ki worked out at 10.3 µM.

Turning to `CCCCCCC(C)(C)c1cc(O)cc(OCCCCCCCCCCC(=O)NCCc2ccc(O)c(O)c2)c1`, the Ratio Ki was found to be 0.7 µM.

With `CCCCCCC(C)(C)c1cc(O)cc(OCCCCCCCCCCC(=O)NC2CC2)c1`, the Ratio Ki was determined as 2.7 µM.

Take `CC(C)CCOc1cc(O)cc(OCCCCCCCCCCC(=O)NCC2CC2)c1`: the Ratio Ki was found to be 11.5 µM.

With `CCCCCCC(C)(C)c1cc(O)cc(OCCCCCCCCCCCC(=O)NC2CC2)c1`, the Ratio Ki is 8.5 µM.

Another assay has as its target T4, Cannabinoid receptor 1 (Homo sapiens, UniProt P21554). In words: Displacement of [3H]CP-55940 form human CB1 receptor expressed in HEK cells at 10 uM. The note with it: HEK293. It counts as cell-based.
In the case of `CCCCCCC(C)(C)c1cc(O)cc(OCCCCCCCC(=O)NCCO)c1`, the Activity was over 50%.

With `CCCCCCC(C)(C)c1cc(O)cc(OCCCCCCCCCCC(=O)NCC2CC2)c1`, the Activity is over 50%.

With `CCCCCCCOc1cc(O)cc(OCCCCCCCCCCC(=O)NCCO)c1`, the Activity is over 50%.

`CCCCCCC(C)(C)c1cc(O)cc(OCCCCCCCCCCCC(=O)NCCO)c1`: the Activity was over 50%.

`CCCCCCC(C)(C)c1cc(O)cc(OCCCCCCCCCCC(=O)NCCc2ccc(O)c(O)c2)c1` displayed an Activity of over 50%.

With `CCCCCCC(C)(C)c1cc(O)cc(OCCCCCCCCCCC(=O)NC2CC2)c1`, the Activity was over 50%.

`CC(C)CCOc1cc(O)cc(OCCCCCCCCCCC(=O)NCC2CC2)c1` yielded an Activity of over 50%.

Take `CCCCCCC(C)(C)c1cc(O)cc(OCCCCCCCCCCCC(=O)NC2CC2)c1`: the Activity is over 50%.

`O=C(CCCCCCCCCCOc1cc(O)cc(O)c1)NCC1CC1` returned an Activity of over 50%.

`O=C(CCCCCCCCCCOc1cc(O)cc(O)c1)NCCO` gave an Activity of over 50%.

Take `O=C(CCCCCCCCCCOc1cc(O)cc(O)c1)NC1CC1`: the Activity was over 50%.

In another assay the target is T3, Cannabinoid receptor 2. Kind of assay: Binding affinity to CB2 receptor in rat spleen membrane. It counts as cell membranes.
Conditions: not given
Compound `O=C(CCCCCCCCCCOc1cc(O)cc(O)c1)NCC1CC1` registered an IC50 of over 10 µM.

In turn, `O=C(CCCCCCCCCCOc1cc(O)cc(O)c1)NCCO` yielded a half-inhibitory concentration (IC50) of over 10 µM.

Take `O=C(CCCCCCCCCCOc1cc(O)cc(O)c1)NC1CC1`: the IC50 is over 10 µM.

A further assay concerns the target T4, Cannabinoid receptor 1. Kind of assay: Binding affinity to human recombinant CB1 receptor expressed in african green monkey COS cells by radioligand binding assay. It counts as cell-based. The note with it: cos.
With `O=C(CCCCCCCCCCOc1cc(O)cc(O)c1)NCC1CC1`, the Ki result is “Not Active”.

Take `O=C(CCCCCCCCCCOc1cc(O)cc(O)c1)NCCO`: the Ki result was “Not Active”.

For `O=C(CCCCCCCCCCOc1cc(O)cc(O)c1)NC1CC1`, the Ki result is recorded as “Not Active”.

The assay is the same for the next values; noted with them: read-out: Ki.
`CCCCCCC(C)(C)c1cc(O)cc(OCCCCCCCC(=O)NCCO)c1`: the Ki came out at 0.056 µM.

As to `CCCCCCC(C)(C)c1cc(O)cc(OCCCCCCCCCCC(=O)NCC2CC2)c1`, the Ki was 1 µM.

For the compound `CCCCCCCOc1cc(O)cc(OCCCCCCCCCCC(=O)NCCO)c1`, the Ki came out at 3.07 µM.

For `CCCCCCC(C)(C)c1cc(O)cc(OCCCCCCCCCCCC(=O)NCCO)c1`, the Ki came out at 0.82 µM.

As for `CCCCCCC(C)(C)c1cc(O)cc(OCCCCCCCCCCC(=O)NCCc2ccc(O)c(O)c2)c1`, the Ki came out at 3.4 µM.

As to `CCCCCCC(C)(C)c1cc(O)cc(OCCCCCCCCCCC(=O)NC2CC2)c1`, the Ki turned out to be 0.021 µM.

Turning to `CC(C)CCOc1cc(O)cc(OCCCCCCCCCCC(=O)NCC2CC2)c1`, the Ki amounted to 2.3 µM.

Turning to `CCCCCCC(C)(C)c1cc(O)cc(OCCCCCCCCCCCC(=O)NC2CC2)c1`, the Ki was found to be 0.17 µM.

Still in this assay, the particulars now being: read-out: pKi (converted).
For the compound `O=C(CCCCCCCCCCOc1cc(O)cc(O)c1)NCC1CC1`, the Ki is 10 µM.

As to `O=C(CCCCCCCCCCOc1cc(O)cc(O)c1)NCCO`, the Ki is 10 µM.

Regarding `O=C(CCCCCCCCCCOc1cc(O)cc(O)c1)NC1CC1`, the Ki was 10 µM.
